Experimental data taken from ChEMBL document CHEMBL4038328, “Structure-Guided Optimization of HIV Integrase Strand Transfer Inhibitors” (J Med Chem, 2017).

Experiments:
[1] = test system: Human immunodeficiency virus 1; test: Selectivity ratio of EC50 for VSV-G pseudotyped HIV1 harboring integrase N155H mutant infected in HOS cells to EC50 for VSV-G pseudotyped HIV1 harboring wild-type integrase infected in HOS cells; assay type: functional
Method in brief: (§1)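 Fold change is the EC50 against the mutant-IN vector divided by the EC50 against the WT-IN vector. Both come from the single-round luciferase infectivity assay in HOS cells, with a 3 h compound pretreatment followed by 48 h infection.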

[2] = test system: Human immunodeficiency virus 1; test: Antiviral activity against VSV-G pseudotyped HIV1 harboring integrase Y143R mutant infected in HOS cells pretreated […] for 3 hrs followed by viral infection measured after 48 hrs by luciferase reporter gene assay; assay type: functional, cell-based; settings: Human immunodeficiency virus 1, HOS
Method in brief: (§2)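 Single-round luciferase HIV-1 vector (pNLNgoMIVR−ΔLUC carrying WT or mutant IN) was pseudotyped with VSV-g by calcium phosphate co-transfection of 293 cells, and supernatant was harvested after 48 h. HOS cells were seeded at 4000/well in DMEM with 5% FBS and 5% newborn calf serum. They were pretreated 3 h at 37 °C with 5–0.0001 μM (11 serial dilutions), then infected for 48 h. Luminescence was normalized to untreated cells, and EC50 came from nonlinear regression.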

[3] = test system: Human immunodeficiency virus 1; test: Antiviral activity against VSV-G pseudotyped HIV1 harboring wild-type integrase infected in HOS cells pretreated […] for 3 hrs followed by viral infection measured after 48 hrs by luciferase reporter gene assay; assay type: functional, cell-based; settings: Human immunodeficiency virus 1, HOS; method in brief: as §2
[4] = Inhibition of HIV1 integrase strand transfer activity using 5'-end 32P labeled DNA substrate measured after 2 hrs by PAGE based phosphor imaging method; set-up: species or system Human immunodeficiency virus 1
Method in brief: (§3)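 Gel-based assay, Mg2+ cofactor: 400 nM integrase with 20 nM DNA substrate 5′-32P-labeled on transferred strand in 50 mM MOPS pH 7.2, 7.5 mM MgCl2, 14 mM 2-mercaptoethanol, inhibitor or DMSO; 2 h at 37 °C. Stopped with formamide/SDS loading buffer; products resolved on 16% denaturing polyacrylamide gels, quantified by phosphorimaging.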

[5] = test system: Human immunodeficiency virus 1; test: Selectivity ratio of EC50 for VSV-G pseudotyped HIV1 harboring integrase Y143R mutant infected in HOS cells to EC50 for VSV-G pseudotyped HIV1 harboring wild-type integrase infected in HOS cells; assay type: functional; method in brief: as §1
HOS = test: Cytotoxicity against HOS cells assessed as reduction in cell viability after 48 hrs by ATPLite luminescence assay; assay type: cell-based; settings: human, hos, 48 h
Method in brief: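 HOS cells seeded at 4000 per well the day before, exposed to compounds over 250 to 0.05 μM at 37 °C for 48 h. ATP measured by luminescence after lysis and 20 min signal development at room temperature.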

[6] = test system: Human immunodeficiency virus 1; test: Antiviral activity against VSV-G pseudotyped HIV1 harboring integrase N155H mutant infected in HOS cells pretreated […] for 3 hrs followed by viral infection measured after 48 hrs by luciferase reporter gene assay; assay type: functional, cell-based; settings: Human immunodeficiency virus 1, HOS; method in brief: as §2
[7] = test system: Human immunodeficiency virus 1; test: Selectivity ratio of EC50 for VSV-G pseudotyped HIV1 harboring integrase G140S/Q148H mutant infected in HOS cells to EC50 for VSV-G pseudotyped HIV1 harboring wild-type integrase infected in HOS cells; assay type: functional; method in brief: as §1
[8] = test system: Human immunodeficiency virus 1; test: Antiviral activity against VSV-G pseudotyped HIV1 harboring integrase G140S/Q148H double mutant infected in HOS cells pretreated […] for 3 hrs followed by viral infection measured after 48 hrs by luciferase reporter gene assay; assay type: functional, cell-based; settings: Human immunodeficiency virus 1, HOS; method in brief: as §2
[9] = Inhibition of HIV1 integrase 3' processing activity using 5'-end 32P labeled DNA substrate measured after 2 hrs by PAGE based phosphor imaging method; set-up: species or system Human immunodeficiency virus 1; method in brief: as §3

| SMILES | Ratio EC50 [1] | EC50 [2] [nM] | EC50 [3] [nM] | IC50 [4] [nM] | Ratio EC50 [5] | CC50 (HOS) [nM] | EC50 [6] [nM] | Ratio EC50 [7] | EC50 [8] [nM] | IC50 [9] [nM] |
| --- | --- | --- | --- | --- | --- | --- | --- | --- | --- | --- |
| CN(C)C(=O)/C=C/c1cnc2c(c1)c(N)c(C(=O)NCc1ccc(F)cc1F)c(=O)n2O | 9 | 7.2 | 1.6 | 5 | 5 | > 250000 | 15 | 36 | 58 |  |
| Nc1c(C(=O)NCc2ccc(F)cc2F)c(=O)n(O)c2ncc(CCCC3CCCCC3)cc12 | 3 | 112 | 53 |  | 2 | 27400 | 146 |  |  | 289000 |
| Nc1c(C(=O)NCc2ccc(F)cc2F)c(=O)n(O)c2ncc(CCC(=O)O)cc12 | 5 | 4.9 | 1.9 | 4 | 3 | > 250000 | 10 | 103 | 195 |  |
| COC(=O)CNc1c(C(=O)NCc2ccc(F)cc2F)c(=O)n(O)c2nc(N3CCCCC3)ccc12 |  |  |  | 96000 |  |  |  |  |  | > 333000 |
| Nc1c(C(=O)NCc2ccc(F)cc2F)c(=O)n(O)c2nc(N3CCOCC3)ccc12 |  |  |  | 54000 |  |  |  |  |  | > 333000 |
| COC(=O)CNc1c(C(=O)NCc2ccc(F)cc2F)c(=O)n(O)c2nc(OC)ccc12 | 39 | 52 | 32 | 42 | 2 | 12000 | 1260 |  |  | 20000 |
| CN(C)C(=O)CCc1cnc2c(c1)c(N)c(C(=O)NCc1ccc(F)cc1F)c(=O)n2O | 5 | 6 | 1.3 | 8 | 5 | > 250000 | 6.8 | 12 | 16 |  |
| CC(C)NC(=O)/C=C/c1cnc2c(c1)c(N)c(C(=O)NCc1ccc(F)cc1F)c(=O)n2O | 6 | 11 | 2.1 | 6 | 5 | > 250000 | 12 | 136 | 286 |  |
| O=C(NCc1ccc(F)cc1F)c1c(O)c2ccc(N3CCCCC3)nc2n(O)c1=O |  |  |  | 70000 |  |  |  |  |  | > 333000 |
| COC(=O)CNc1c(C(=O)NCc2ccc(F)cc2F)c(=O)n(O)c2nc(N3CCOCC3)ccc12 |  |  |  | 6200 |  |  |  |  |  | > 333000 |
| COC(=O)CNc1c(C(=O)NCc2ccc(F)cc2F)c(=O)n(O)c2ncc(CCCCCO)cc12 | 3 | 3.5 | 3.3 | 4 | 1 | > 250000 | 11 | 13 | 42 | 2100 |
| O=C(NCc1ccc(F)cc1F)c1c(O)c2ccc(N3CCOCC3)nc2n(O)c1=O |  |  |  | 1900 |  |  |  |  |  | > 333000 |
